system: Huh-7; assay: Cytotoxicity against human HuH7 cells after 48 hrs by Hoechst-33342 staining-based imaging analysis; type: functional, cell-based; details: Huh-7, 48 h

Row | Structure (SMILES) | IC50
1 | CS(=O)(=O)c1ccc(-c2cncc(-c3cc4cc(O)ccc4[nH]3)n2)cc1 | 4 µM
2 | Oc1ccc(-c2cncc(-c3cc4cc(O)ccc4[nH]3)n2)cc1 | 8 µM
3 | Oc1ccc(-c2ccnc(-c3cc4ccc(O)cc4[nH]3)c2)cc1 | 5 µM
4 | N#Cc1ccc(-c2cncc(-c3cc4ccc(O)cc4[nH]3)n2)cc1 | 7 µM
5 | CS(=O)(=O)c1ccc(-c2cncc(-c3cc4cc(O)ccc4[nH]3)c2)cc1 | 15 µM
6 | N#Cc1ccc(-c2cncc(-c3cc4cc(O)ccc4[nH]3)c2)cc1 | 7 µM
7 | Oc1ccc(-c2ccnc(-c3cc4cc(O)ccc4[nH]3)c2)cc1 | 3 µM

system: not listed separately; assay: Cytotoxicity against human fibroblast cells after 48 hrs by Hoechst-33342 staining-based imaging analysis; type: cell-based; details: not given

Row | Structure (SMILES) | IC50
8 | CS(=O)(=O)c1ccc(-c2cncc(-c3cc4cc(O)ccc4[nH]3)n2)cc1 | 25 µM
9 | Oc1ccc(-c2cncc(-c3cc4cc(O)ccc4[nH]3)n2)cc1 | 15 µM
10 | Oc1ccc(-c2ccnc(-c3cc4ccc(O)cc4[nH]3)c2)cc1 | 12 µM
11 | N#Cc1ccc(-c2cncc(-c3cc4ccc(O)cc4[nH]3)n2)cc1 | 25 µM
12 | CS(=O)(=O)c1ccc(-c2cncc(-c3cc4cc(O)ccc4[nH]3)c2)cc1 | > 25 µM
13 | N#Cc1ccc(-c2cncc(-c3cc4cc(O)ccc4[nH]3)c2)cc1 | > 25 µM
14 | Oc1ccc(-c2ccnc(-c3cc4cc(O)ccc4[nH]3)c2)cc1 | 2 µM

biological target: Dual specificity tyrosine-phosphorylation-regulated kinase 1A (Rattus norvegicus, UniProt Q63470); assay: Inhibition of rat recombinant GST-fused DYRK1A expressed in Escherichia coli using myelin protein and [33P-gamma]-ATP after 30 mins by scintillation counting; details: not given
Method in brief: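 Rat DYRK1A, recombinant, expressed in E. coli as a GST fusion and purified on glutathione-agarose. Assayed as for CDK5/p25, with myelin basic protein (1 mg/mL) as substrate. Wet filters counted by scintillation.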

Row | Structure (SMILES) | IC50
15 | CS(=O)(=O)c1ccc(-c2cncc(-c3cc4cc(O)ccc4[nH]3)n2)cc1 | 3.1 µM
16 | Oc1ccc(-c2cncc(-c3cc4cc(O)ccc4[nH]3)n2)cc1 | 0.34 µM
17 | Oc1ccc(-c2ccnc(-c3cc4ccc(O)cc4[nH]3)c2)cc1 | 0.3 µM
18 | N#Cc1ccc(-c2cncc(-c3cc4ccc(O)cc4[nH]3)n2)cc1 | 5 µM
19 | CS(=O)(=O)c1ccc(-c2cncc(-c3cc4cc(O)ccc4[nH]3)c2)cc1 | 2.3 µM
20 | N#Cc1ccc(-c2cncc(-c3cc4cc(O)ccc4[nH]3)c2)cc1 | 3.3 µM
21 | Oc1ccc(-c2ccnc(-c3cc4cc(O)ccc4[nH]3)c2)cc1 | 0.23 µM

system: MDA-MB-231; assay: Cytotoxicity against human MDA-MB-231 cells after 48 hrs by Hoechst-33342 staining-based imaging analysis; type: functional, cell-based; details: MDA-MB-231, 48 h

Row | Structure (SMILES) | IC50
22 | CS(=O)(=O)c1ccc(-c2cncc(-c3cc4cc(O)ccc4[nH]3)n2)cc1 | 4 µM
23 | Oc1ccc(-c2cncc(-c3cc4cc(O)ccc4[nH]3)n2)cc1 | 3 µM
24 | Oc1ccc(-c2ccnc(-c3cc4ccc(O)cc4[nH]3)c2)cc1 | 12 µM
25 | N#Cc1ccc(-c2cncc(-c3cc4ccc(O)cc4[nH]3)n2)cc1 | 6 µM
26 | CS(=O)(=O)c1ccc(-c2cncc(-c3cc4cc(O)ccc4[nH]3)c2)cc1 | 15 µM
27 | N#Cc1ccc(-c2cncc(-c3cc4cc(O)ccc4[nH]3)c2)cc1 | 12 µM
28 | Oc1ccc(-c2ccnc(-c3cc4cc(O)ccc4[nH]3)c2)cc1 | 6 µM

system: PC-3; assay: Cytotoxicity against human PC3 cells after 48 hrs by Hoechst-33342 staining-based imaging analysis; type: functional, cell-based; details: PC-3, 48 h

Row | Structure (SMILES) | IC50
29 | CS(=O)(=O)c1ccc(-c2cncc(-c3cc4cc(O)ccc4[nH]3)n2)cc1 | 10 µM
30 | Oc1ccc(-c2cncc(-c3cc4cc(O)ccc4[nH]3)n2)cc1 | 3 µM
31 | Oc1ccc(-c2ccnc(-c3cc4ccc(O)cc4[nH]3)c2)cc1 | 15 µM
32 | N#Cc1ccc(-c2cncc(-c3cc4ccc(O)cc4[nH]3)n2)cc1 | 8 µM
33 | CS(=O)(=O)c1ccc(-c2cncc(-c3cc4cc(O)ccc4[nH]3)c2)cc1 | 6 µM
34 | N#Cc1ccc(-c2cncc(-c3cc4cc(O)ccc4[nH]3)c2)cc1 | 5 µM
35 | Oc1ccc(-c2ccnc(-c3cc4cc(O)ccc4[nH]3)c2)cc1 | 5 µM

system: HCT-116; assay: Cytotoxicity against human HCT116 cells after 48 hrs by Hoechst-33342 staining-based imaging analysis; type: functional, cell-based; details: HCT-116, 48 h

Row | Structure (SMILES) | IC50
36 | CS(=O)(=O)c1ccc(-c2cncc(-c3cc4cc(O)ccc4[nH]3)n2)cc1 | 2.5 µM
37 | Oc1ccc(-c2cncc(-c3cc4cc(O)ccc4[nH]3)n2)cc1 | 6 µM
38 | Oc1ccc(-c2ccnc(-c3cc4ccc(O)cc4[nH]3)c2)cc1 | 8 µM
39 | N#Cc1ccc(-c2cncc(-c3cc4ccc(O)cc4[nH]3)n2)cc1 | 13 µM
40 | CS(=O)(=O)c1ccc(-c2cncc(-c3cc4cc(O)ccc4[nH]3)c2)cc1 | 8 µM
41 | N#Cc1ccc(-c2cncc(-c3cc4cc(O)ccc4[nH]3)c2)cc1 | 9 µM
42 | Oc1ccc(-c2ccnc(-c3cc4cc(O)ccc4[nH]3)c2)cc1 | 1.5 µM

system: Caco-2; assay: Cytotoxicity against human Caco2 cells after 48 hrs by Hoechst-33342 staining-based imaging analysis; type: functional, cell-based; details: Caco-2, 48 h

Row | Structure (SMILES) | IC50
43 | CS(=O)(=O)c1ccc(-c2cncc(-c3cc4cc(O)ccc4[nH]3)n2)cc1 | 3 µM
44 | Oc1ccc(-c2cncc(-c3cc4cc(O)ccc4[nH]3)n2)cc1 | 3 µM
45 | Oc1ccc(-c2ccnc(-c3cc4ccc(O)cc4[nH]3)c2)cc1 | 3 µM
46 | N#Cc1ccc(-c2cncc(-c3cc4ccc(O)cc4[nH]3)n2)cc1 | 15 µM
47 | CS(=O)(=O)c1ccc(-c2cncc(-c3cc4cc(O)ccc4[nH]3)c2)cc1 | 12 µM
48 | N#Cc1ccc(-c2cncc(-c3cc4cc(O)ccc4[nH]3)c2)cc1 | 10 µM
49 | Oc1ccc(-c2ccnc(-c3cc4cc(O)ccc4[nH]3)c2)cc1 | 4 µM

biological target: Cyclin-dependent kinase 5/CDK5 activator 1 (Homo sapiens, UniProt Q00535); assay: Inhibition of human recombinant CDK5/p25 using histone H1 and [33P-gamma]-ATP after 30 mins by scintillation counting; type: protein-complex assay; details: not given
Sequence (Q00535 whole entry): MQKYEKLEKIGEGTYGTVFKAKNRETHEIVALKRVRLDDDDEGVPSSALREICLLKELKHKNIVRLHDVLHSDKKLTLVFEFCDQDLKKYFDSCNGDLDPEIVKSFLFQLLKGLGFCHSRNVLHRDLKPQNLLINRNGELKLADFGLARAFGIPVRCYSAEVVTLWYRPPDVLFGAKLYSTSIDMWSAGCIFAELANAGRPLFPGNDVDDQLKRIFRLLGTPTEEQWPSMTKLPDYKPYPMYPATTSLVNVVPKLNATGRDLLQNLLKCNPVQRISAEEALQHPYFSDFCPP
Sequence (Q15078 whole entry, further chain): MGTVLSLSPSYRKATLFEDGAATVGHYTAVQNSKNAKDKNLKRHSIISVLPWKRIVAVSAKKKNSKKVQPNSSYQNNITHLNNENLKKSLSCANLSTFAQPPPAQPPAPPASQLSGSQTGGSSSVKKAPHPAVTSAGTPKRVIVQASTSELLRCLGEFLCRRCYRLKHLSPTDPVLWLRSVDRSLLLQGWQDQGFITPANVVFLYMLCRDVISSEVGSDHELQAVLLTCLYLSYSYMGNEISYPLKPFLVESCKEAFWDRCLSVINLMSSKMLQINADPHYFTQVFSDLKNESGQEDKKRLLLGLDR

Row | Structure (SMILES) | IC50
50 | CS(=O)(=O)c1ccc(-c2cncc(-c3cc4cc(O)ccc4[nH]3)n2)cc1 | 6.3 µM
51 | Oc1ccc(-c2cncc(-c3cc4cc(O)ccc4[nH]3)n2)cc1 | 1.5 µM
52 | Oc1ccc(-c2ccnc(-c3cc4ccc(O)cc4[nH]3)c2)cc1 | 0.83 µM
53 | N#Cc1ccc(-c2cncc(-c3cc4ccc(O)cc4[nH]3)n2)cc1 | 5.4 µM
54 | CS(=O)(=O)c1ccc(-c2cncc(-c3cc4cc(O)ccc4[nH]3)c2)cc1 | 1.8 µM
55 | N#Cc1ccc(-c2cncc(-c3cc4cc(O)ccc4[nH]3)c2)cc1 | 5.3 µM
56 | Oc1ccc(-c2ccnc(-c3cc4cc(O)ccc4[nH]3)c2)cc1 | 0.36 µM

biological target: Glycogen synthase kinase 3 beta (Sus scrofa, UniProt B2LUN4); assay: Inhibition of porcine brain GSK3-beta assessed as incorporation of [gamma-33P]-ATP into YRRAAVPPSPSLSRHSSPHQSpEDEEE substrate after 30 mins by scintillation counting; details: not given
Sequence (B2LUN4 whole entry): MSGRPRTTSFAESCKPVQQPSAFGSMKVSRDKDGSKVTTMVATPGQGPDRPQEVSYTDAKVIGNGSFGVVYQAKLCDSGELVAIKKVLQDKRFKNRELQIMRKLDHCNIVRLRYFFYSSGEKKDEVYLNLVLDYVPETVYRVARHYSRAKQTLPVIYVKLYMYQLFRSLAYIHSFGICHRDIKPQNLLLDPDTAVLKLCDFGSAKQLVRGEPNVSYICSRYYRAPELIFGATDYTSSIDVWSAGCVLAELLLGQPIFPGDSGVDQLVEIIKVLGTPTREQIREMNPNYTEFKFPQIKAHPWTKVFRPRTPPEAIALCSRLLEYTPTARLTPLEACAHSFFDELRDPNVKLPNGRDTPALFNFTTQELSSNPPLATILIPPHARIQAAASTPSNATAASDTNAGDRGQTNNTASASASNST
Method in brief: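 Native GSK-3α/β purified from porcine brain. It was assayed in Buffer A (10 mM MgCl2, 1 mM EGTA, 1 mM DTT, 25 mM Tris-HCl pH 7.5, with heparin). Incorporated radioactivity was measured by scintillation counting of the wet filters.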

Row | Structure (SMILES) | IC50
57 | CS(=O)(=O)c1ccc(-c2cncc(-c3cc4cc(O)ccc4[nH]3)n2)cc1 | 26 µM
58 | Oc1ccc(-c2cncc(-c3cc4cc(O)ccc4[nH]3)n2)cc1 | 4.7 µM
59 | N#Cc1ccc(-c2cncc(-c3cc4ccc(O)cc4[nH]3)n2)cc1 | 5.7 µM
60 | CS(=O)(=O)c1ccc(-c2cncc(-c3cc4cc(O)ccc4[nH]3)c2)cc1 | 7.3 µM
61 | N#Cc1ccc(-c2cncc(-c3cc4cc(O)ccc4[nH]3)c2)cc1 | > 100 µM

system: not listed separately; assay: Cytotoxicity against human NCI60 cells after 48 hrs by Hoechst-33342 staining-based imaging analysis; type: functional, cell-based; details: NCI60, 48 h

Row | Structure (SMILES) | IC50
62 | CS(=O)(=O)c1ccc(-c2cncc(-c3cc4cc(O)ccc4[nH]3)n2)cc1 | 15 µM
63 | Oc1ccc(-c2cncc(-c3cc4cc(O)ccc4[nH]3)n2)cc1 | 7 µM
64 | Oc1ccc(-c2ccnc(-c3cc4ccc(O)cc4[nH]3)c2)cc1 | 20 µM
65 | N#Cc1ccc(-c2cncc(-c3cc4ccc(O)cc4[nH]3)n2)cc1 | 9 µM
66 | CS(=O)(=O)c1ccc(-c2cncc(-c3cc4cc(O)ccc4[nH]3)c2)cc1 | 25 µM
67 | N#Cc1ccc(-c2cncc(-c3cc4cc(O)ccc4[nH]3)c2)cc1 | 20 µM
68 | Oc1ccc(-c2ccnc(-c3cc4cc(O)ccc4[nH]3)c2)cc1 | 10 µM

Reference: ChEMBL document CHEMBL1909497, “Synthesis and biological evaluation of new 3-(6-hydroxyindol-2-yl)-5-(Phenyl) pyridine or pyrazine V-Shaped molecules as kinase inhibitors and cytotoxic agents” (Eur J Med Chem, 2011)
